Compound activity (PubChem BioAssay)
The full list was thinned out, with hits kept by preference.
L major viab: reduces viability of Leishmania major promastigotes; resazurin fluorescence viability; inhibition, % at 10 µM; 200,000 compounds, 9% hits; AID 1063;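 also: promastigotes grown with compound for 44 hours at 28 °C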
PKD1 inh: blocks activity of human protein kinase D1. inhibition, % (concentration not given with the values). PKD1 kinase fluorescence polarization assay. AID 797. Q15139. 200,000 compounds, 0.056% hits
ABCB1 inh: inhibitors of human ABCB1 transporter, ABCG2 counter-screen. P08183. CCRF-Adr cells, JC-1 efflux, flow cytometry. inhibition, % at 6.6 µM. 190,000 compounds, 0.067% hits. AID 1326; in the data active = inhibition above about 40%;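 also: higher value means more JC-1 retained so stronger ABCB1 efflux block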
ABCG2 inh: human ABCG2 inhibition, ABCB1 as counter-screen. AID 1325. inhibition, % at 6.6 µM. IgMXP3 cells, JC-1 efflux, flow cytometry. Q9UNQ0. 190,000 compounds, 0.1% hits;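 active = inhibition above 80%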
Target sequence (Q9UNQ0 whole entry, looked up): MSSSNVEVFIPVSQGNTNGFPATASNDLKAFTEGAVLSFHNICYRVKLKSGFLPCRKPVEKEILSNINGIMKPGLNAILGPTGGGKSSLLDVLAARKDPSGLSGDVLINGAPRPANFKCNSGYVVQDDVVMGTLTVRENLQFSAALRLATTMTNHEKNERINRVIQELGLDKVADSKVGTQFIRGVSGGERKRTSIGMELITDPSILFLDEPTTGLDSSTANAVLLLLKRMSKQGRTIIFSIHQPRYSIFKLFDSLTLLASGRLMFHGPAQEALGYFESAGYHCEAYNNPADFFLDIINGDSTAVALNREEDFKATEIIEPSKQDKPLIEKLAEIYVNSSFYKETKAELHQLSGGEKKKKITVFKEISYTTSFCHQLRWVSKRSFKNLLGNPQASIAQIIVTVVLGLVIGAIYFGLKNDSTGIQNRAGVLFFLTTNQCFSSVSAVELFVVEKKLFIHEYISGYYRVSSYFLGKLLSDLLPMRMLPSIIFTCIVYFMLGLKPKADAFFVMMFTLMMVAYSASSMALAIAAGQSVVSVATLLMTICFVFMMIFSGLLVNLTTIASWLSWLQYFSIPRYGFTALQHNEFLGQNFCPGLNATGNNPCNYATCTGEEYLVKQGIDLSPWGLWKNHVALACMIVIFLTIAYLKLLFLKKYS
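Test system: IgMXP3 (ABCG2) plus far-red-tagged CCRF-Adr (ABCB1) cells. Reagent: JC-1 dye as substrate. Timing: 10 min exposure at 25 °C with rotation, no wash. Measured by: flow cytometric JC-1 green MFI at 530 nm. Read-out: percent efflux inhibition, scaled nicardipine 100% to DMSO 0%. Control set: nicardipine and DMSO wells.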
GSH fluor: GSH bead compound fluorescence profile. GSH beads flow cytometry, compound fluorescence 488/530 nm; stronger effect = higher value. fluorescence (KMESF) at 10 µM. 190,000 compounds, 0.25% hits; in the data active = fluorescence above about 89;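 also: glutathione beads carrying GST-tagged Bcl family fusion proteins plus one bare bead set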
Avidin bead fluor: avidin bead compound fluorescence profile; Avidin beads, compound fluorescence 488/530 nm, flow cytometry; stronger effect = higher value; fluorescence (KMESF) at 10 µM; 220,000 compounds, 0.38% hits; AID 1775; in the data active = fluorescence above about 47
Numbers stand for hits; . = inactive; / = no result given. Rule as the data show it, unless noted: active = inhibition above about 50%; inactive = the rest.

SMILES	L major viab	PKD1 inh	ABCB1 inh	ABCG2 inh	GSH fluor	Avidin bead fluor
COc1ccc(Nc2nc3ccccc3c(=O)[nH]2)cc1	/	/	/	/	/	.
COc1ccc(C(=O)Oc2cccc3cccnc23)cc1[N+](=O)[O-]	93.4	.	.	.	.	.
Cc1sc(NC(=S)NC(=O)C(C)(C)C)c(C(N)=O)c1C	.	.	.	.	.	.
Cc1ccc(CNn2cnnc2SCC(=O)NC(C)(C)C)cc1	.	.	.	.	.	.
O=C(CN1CCC(Cc2ccccc2)CC1)N1CCc2ccccc2C1	79.4	.	.	.	.	.
Cc1cccc(Cn2c(O)c(N=NC(=S)Nc3ccccc3F)c3ccccc32)c1	96.7	.	.	.	.	.
Cc1ccc(Cn2nc(C)c(NC(=O)C3(C)CC3(Br)Br)c2C)cc1 (stereo not given)	.	.	.	.	.	/
COc1cc(CO)c(Br)cc1OCC(=O)Nc1ccccc1C	.	.	.	.	.	.
COc1cccc(/C=N/NC(=O)c2ccc(CN3c4cccc5cccc(c45)S3(=O)=O)cc2)c1	82	.	.	.	.	.
CCOC(=O)c1cnc2ccccc2c1NCCO	.	.	.	.	.	.
Cc1cc(=O)[nH]c(N/N=C/C(C)c2ccccc2)n1 (stereo not given)	/	/	/	/	/	.
CC1CCc2cc(F)ccc2N1C(=O)CCl (stereo not given)	75.0	.	.	.	.	.
C=CCNC(=O)/C(C#N)=C\c1cc(Cl)c(OCC)c(OC)c1	85	.	.	.	.	.
Cc1ccccc1OCC(O)CN1CCN(C)CC1 (stereo not given)	.	.	.	.	.	.
Oc1c(Cl)cc(Cl)c2cccnc12	96	.	.	.	.	.
O=C1C2C3C=CC(C4CC34)C2C(=O)N1Cc1ccccc1 (stereo not given)	.	.	.	.	.	.
CCCSCCCNC(=O)c1cc2c(s1)CS(=O)(=O)C2	.	.	.	.	.	.
CCOC(=O)c1ccc(N2CCOCC2)c(NC(=O)c2c(-c3ccccc3)noc2C)c1	/	/	/	/	/	.
CCOC(=O)c1cn2nc(Oc3ccc(C(=O)OC)cc3)ccc2n1	/	/	/	/	/	.
CC(C)c1[nH]nc2c1C(C(C)C)C(C#N)=C(N)O2 (stereo not given)	69	.	.	.	.	.
CCc1ccc(NC(=O)CSc2nc3ccccc3c(=O)n2CCCN2CCC(C)CC2)cc1	77	.	.	.	.	.
CCOc1ccc(CCNC(=O)COC(=O)c2ccco2)cc1OCC	56	.	.	.	.	.
CCCC[n+]1ccn(C2=C([O-])c3ccccc3C(=O)/C2=N\S(=O)(=O)c2ccccc2)c1	.	.	.	.	.	.
COc1ccccc1NC(=O)COc1cc(Br)c(CNCCCN2CCOCC2)cc1OC	55	.	.	.	.	.
COc1ccc(N2CCN(C(=O)CCn3nnc4ccccc43)CC2)cc1	89	.	.	.	.	.
SMILES	L major viab	PKD1 inh	ABCB1 inh	ABCG2 inh	GSH fluor	Avidin bead fluor
Cc1ccc(NC(=O)c2cccc(OCc3c(C)noc3C)c2)cc1S(=O)(=O)Nc1ccccc1Cl	83	.	.	.	.	.
Cc1cc(C(=O)OCC(=O)c2ccc(Br)s2)no1	.	.	.	.	.	.
Cc1cnc(C(=O)Nc2cc(F)ccc2C)cn1	.	.	.	.	.	.
Cc1ccc(NC(=O)CCCSc2ccccc2)cc1S(=O)(=O)N1CCOCC1	.	.	.	.	.	101
CC1Cc2ccccc2N1C(=O)CSc1nnc2c(n1)[nH]c1ccc(F)cc12 (stereo not given)	.	.	.	.	.	.
O=C(c1cnc2n(c1=O)CCS2)N1CCN(C(c2ccccc2)c2ccc(Cl)cc2)CC1 (stereo not given)	57.7	.	.	.	.	.
O=C(NCCNCc1ccc(F)cc1)c1ccco1	54	.	.	.	.	.
O=C(/C=C\c1ccccc1OC(=O)c1ccccc1F)c1cc2ccccc2o1	52	.	.	.	.	.
Cc1noc(C)c1S(=O)(=O)N1CCN(C(c2ccccc2)c2ccc(Cl)cc2)CC1 (stereo not given)	70.9	.	.	.	.	.
O=C(c1cccc(NS(=O)(=O)c2ccc(F)c(F)c2)c1)N1CCN(Cc2ccccc2)CC1	59	.	.	.	.	.
CC(N=C1NS(=O)(=O)c2ccccc21)C(=O)N1CCc2ccccc2C1 (stereo not given)	.	.	.	.	.	.
Cc1cc(OCCOCCNC(C)C)cc(C)c1Cl	98	.	.	.	.	.
NC(=O)C1(N2CCCCC2)CCN(CC(=O)Nc2ccccc2-c2ccccc2)CC1	.	.	.	.	.	.
Cc1nc(-c2ccc(S(=O)(=O)Oc3ccc(Cl)cc3Cl)s2)cs1	/	/	/	/	/	.
O=C1C2C3CCC(C3)C2C(=O)N1Cc1ccccc1 (stereo not given)	57	.	/	.	.	.
Cn1c(=O)c2c(nc(NCCCN3CCOCC3)n2Cc2ccc(Cl)c(Cl)c2)n(C)c1=O	99	.	/	/	/	/
CCOC(=O)CSc1nc2cc3c(cc2cc1C)OCO3	.	.	.	.	.	72
CN(CC(=O)NCCc1ccc(F)cc1)Cc1cccc(Cl)c1	.	.	.	.	.	.
Cc1c(Br)c([N+](=O)[O-])nn1CC(=O)NCc1ccccc1	.	.	.	.	.	.
COc1ccc(Br)cc1C(=O)Nc1ccccc1N1CCN(C(=O)c2ccccc2)CC1	55	.	.	.	.	.
Cc1ccc(C)c(N(CC(=O)NN=C2CCN(C)CC2)S(=O)(=O)c2ccccc2)c1	68	.	.	.	.	.
CCC1(CC)NC(=O)N(CC(=O)Nc2ccc(S(=O)(=O)N3CCOCC3)cc2)C1=O	.	.	.	.	.	.
CN(CCCC(=O)Nc1ccncc1)S(=O)(=O)c1ccc(Cl)cc1	86	.	.	.	.	.
Cc1ccccc1C(=O)/C=C1/SCC(=O)N1C	.	.	.	.	.	.
CC(OC(=O)c1ccncc1)C(=O)Nc1cc(S(=O)(=O)N2CCCCC2)ccc1Cl (stereo not given)	.	.	.	.	.	.
CSc1ccccc1C(=O)Nc1cccc(C(C)O)c1 (stereo not given)	.	.	.	.	.	.
[O-][n+]1c2c(nc3c1-c1ccccc1C3O)CCCC2 (stereo not given)	.	.	.	.	.	.
Brc1ccccc1OCCNCc1ccccc1	.	.	.	.	.	.
Cc1nn(-c2ccccn2)c2c1C(=O)CC(C)(C)C2Br (stereo not given)	/	/	/	/	/	.
